18 compounds from ChEMBL document CHEMBL1154924, “Carbonic anhydrase activators: Activation of the beta-carbonic anhydrase from the pathogenic yeast Candida glabrata with amines and amino acids” (Bioorg Med Chem Lett, 2010) can be followed below.

Data set [1] deals with NCCc1c[nH]cn1. The following applies: Homo sapiens.
Data set [2] deals with Carbonic anhydrase 2 (Homo sapiens) (UniProt P00918). Description: Activation of human recombinant carbonic anhydrase isoenzyme 2 by stopped flow CO2 hydration method.
Data set [3] has as its target T1, Carbonic anhydrase (Methanobacterium thermoautotrophicum) (UniProt Q50565).
T1 sequence (whole entry): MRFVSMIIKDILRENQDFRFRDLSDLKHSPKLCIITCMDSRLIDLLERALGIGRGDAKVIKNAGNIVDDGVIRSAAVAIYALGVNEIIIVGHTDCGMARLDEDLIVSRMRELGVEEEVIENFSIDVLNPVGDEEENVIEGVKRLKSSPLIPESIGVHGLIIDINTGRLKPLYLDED
In words: Activation of archaea Methanobacterium thermoautotrophicum recombinant carbonic anhydrase by stopped flow CO2 hydration method. Particulars: Methanothermobacter thermautotrophicus.

For data set [4], the target named is T2, Carbonic anhydrase (Saccharomyces cerevisiae S288c) (UniProt P53615).
T2 sequence (whole entry): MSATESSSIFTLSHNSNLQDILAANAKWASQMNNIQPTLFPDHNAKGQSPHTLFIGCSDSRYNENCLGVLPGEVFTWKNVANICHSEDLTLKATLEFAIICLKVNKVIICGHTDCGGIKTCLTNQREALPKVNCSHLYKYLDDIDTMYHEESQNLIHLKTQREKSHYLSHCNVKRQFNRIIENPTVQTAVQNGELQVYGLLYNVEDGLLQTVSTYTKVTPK
Description: Activation of Saccharomyces cerevisiae recombinant Nce103p by stopped flow CO2 hydration method.

The target in data set [5] is T3, Carbonic anhydrase (Candida glabrata CBS 138) (UniProt Q6FTL6).
T3 sequence (whole entry): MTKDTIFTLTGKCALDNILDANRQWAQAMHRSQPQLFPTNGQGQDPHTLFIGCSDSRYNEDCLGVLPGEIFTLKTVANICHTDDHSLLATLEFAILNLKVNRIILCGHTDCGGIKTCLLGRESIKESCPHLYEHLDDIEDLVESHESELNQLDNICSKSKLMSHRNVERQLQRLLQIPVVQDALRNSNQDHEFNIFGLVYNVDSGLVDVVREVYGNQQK
In words: Activation of Candida glabrata recombinant carbonic anhydrase by stopped flow CO2 hydration method. Particulars: Nakaseomyces glabratus. In short, it runs like this:
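Recombinant yeast enzyme; stopped-flow CO2 hydration at 25 °C in 20 mM Tris (pH 8.3) and 20 mM NaClO4, with 0.2 mM phenol red read at 557 nm over 10 s. CO2 was 1.7–17 mM. Activators came from 10 mM aqueous stocks and were preincubated 15 min at room temperature with enzyme. Uncatalyzed rates were subtracted. KA was fitted from catalytic enhancement versus activator concentration; mean ± standard error of three assays.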

As for “Carbonic anhydrase 2 (Homo sapiens) (from UniProt P00918)”, the Km (as a rule, the concentration of substrate that gives half-maximal velocity) in data set [1] was determined as 9.3 mM.
Turning to `N[C@H](Cc1ccc(O)cc1)C(=O)O`, the Ka in data set [2] was 0.058 µM; in data set [3] it was 19.2 µM; in data set [4] it was 84 µM; in data set [5] it was 7.1 µM.
For `CNC[C@@H](O)c1ccc(O)c(O)c1`, the Ka in data set [3] was 11.5 µM; in data set [5] it was 10.8 µM.
On the same counts, the results for `NCCc1ccccn1` are 40 µM and 16.3 µM.
The like results for `N[C@H](Cc1c[nH]cn1)C(=O)O` were, in that order, 57 µM and 21.2 µM.
The like results for `N[C@@H](Cc1ccc(O)cc1)C(=O)O` were, in that order, 10.5 µM and 9.5 µM.
With `NCCN1CCNCC1`, the Ka in data set [3] came to 13.8 µM; in data set [5], 14.9 µM.
The like results for `NCc1ccccn1` were, in that order, 18.7 µM and 15 µM.
The like results for `N[C@@H](Cc1c[nH]cn1)C(=O)O` were, in that order, 69 µM and 37 µM.
On the same counts, the results for `Nc1ccc(C[C@H](N)C(=O)O)cc1` are 89 µM and 31.6 µM.
Take `NCCc1ccc(O)c(O)c1`: the Ka was determined as 51 µM in data set [3] and 27.6 µM in data set [5].
On the same counts, the results for `N[C@H](Cc1ccc(O)c(O)c1)C(=O)O` are 15.6 µM and 15.1 µM.
The like results for `NCCN1CCOCC1` were, in that order, 18.5 µM and 10.1 µM.
The like results for `N[C@H](Cc1c[nH]c2ccccc12)C(=O)O` were, in that order, 41 µM and 12.1 µM.
Turning to `N[C@@H](Cc1c[nH]c2ccccc12)C(=O)O`, the Ka in data set [3] is 16.9 µM; in data set [5] it was 22.8 µM.
The like results for `N[C@@H](Cc1ccc(O)c(O)c1)C(=O)O` were, in that order, 11.4 µM and 23.3 µM.
The like results for `NCCc1c[nH]cn1` were, in that order, 76 µM and 27.4 µM.
The like results for `NCCc1c[nH]c2ccc(O)cc12` were, in that order, 62 µM and 16.7 µM.
